Test results from ChEMBL document CHEMBL2146434, “Synthesis and biological evaluation of new amino acid and dipeptide derivatives of neocryptolepine as anticancer agents” (J Med Chem, 2012).

How the values were obtained:
[1] = Solubility of the compound in water; format: physicochemical; conditions: buffer
[2] = test system: Mus musculus; assay: Toxicity in C57BL/6 mouse xenografted with mouse LLC cells assessed as body weight loss at 25 mg/kg/day, sc administered on day 9 to day 13 of tumor implantation; format: organism-based; set-up: route subcutaneous; conditions: in vivo
Outline: (§1)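 Body weight was tracked in C57BL/6 mice bearing subcutaneously inoculated LLC during therapy given daily from day 9 to day 13. A single 100 mg/kg dose of cyclophosphamide served as the cytostatic control group.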

[3] = test system: Mus musculus; assay: Toxicity in C57BL/6 mouse xenografted with mouse LLC cells assessed as body weight loss at 50 mg/kg/day, sc administered on day 9 to day 13 of tumor implantation; format: organism-based; set-up: route subcutaneous; conditions: in vivo
Outline: (§2)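 Mouse Lewis lung carcinoma (LLC) cells inoculated sc into mice. Daily dosing from day 9: 15 mg kg⁻¹ day⁻¹ through day 13 or 30 mg kg⁻¹ day⁻¹ through day 12; 25 or 50 mg kg⁻¹ day⁻¹ through day 13. Route is given as ip in tables and text but sc in figure legends. Body weight monitored for loss alongside tumor growth. Single 100 mg/kg cyclophosphamide dose as cytostatic control.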

[4] = Toxicity in human erythrocytes assessed as hemolysis at 0.3 mM after 30 mins by spectrophotometric analysis; format: cell-based, Erythrocyte; conditions: read-out: Activity
Outline: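 Human erythrocyte suspension under isotonic conditions (pH 7.4, hematocrit 50%). Compound added across a concentration series and incubated 30 min at 37 °C before hemolysis was scored. Mean ± SD of three individual determinations. Statistics by Mann–Whitney U test, p < 0.05.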

[5] = test system: Lewis lung carcinoma cell line; assay: Antineoplastic activity against mouse LLC cells xenografted in C57BL/6 mouse assessed as tumor growth inhibition at 25 mg/kg/day, ip administered on day 9 to day 13 of tumor implantation measured on day 21; format: functional; conditions: route intraperitoneal, read-out: TGI
Outline: (§3)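 Mice bore Lewis lung carcinoma (LLC) inoculated subcutaneously and received test agents intraperitoneally at 15–50 mg kg⁻¹ day⁻¹ from day 9 or day 10. A single 100 mg/kg cyclophosphamide dose was the cytostatic control. Tumor growth was followed as the group median, and TGI% was calculated from medians versus untreated controls. Significance was tested by nonparametric Kruskal–Wallis multiple comparison, p < 0.05.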

[6] = Dissociation constant, pKa of the compound in PBS buffer at 5 uM at pH 2 to 10 by UV-spectrophotometric analysis; format: physicochemical
Outline: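 UV spectrophotometric titration at a final compound concentration of 5 μM. At this concentration the absorbance–concentration relationship stayed linear. pKa was read from spectral changes across pH.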

[7] = test system: Lewis lung carcinoma cell line; assay: Antineoplastic activity against mouse LLC cells xenografted in C57BL/6 mouse assessed as tumor growth inhibition at 25 mg/kg/day, ip administered on day 9 to day 13 of tumor implantation measured on day 11; format: functional; conditions: route intraperitoneal, read-out: TGI; outline: as §3
[8] = test system: LoVo; assay: Cytotoxicity against human LoVo cells after 72 hrs by SRB assay; format: functional, cell-based
Outline: (§4)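 IC50 is the compound concentration giving 50% inhibition of cell proliferation. It was determined on normal mouse BALB/3T3 fibroblasts and on human A549, MCF-7 and LoVo cancer lines, with doxorubicin hydrochloride and DiMIQ as reference compounds.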

[9] = test system: KB; assay: Cytotoxicity against human KB cells after 72 hrs by SRB assay; format: functional, cell-based
[10] = test system: A549; assay: Cytotoxicity against human A549 cells after 72 hrs by SRB assay; format: functional, cell-based; conditions: A549, 72 h; outline: as §4
[11] = test system: Lewis lung carcinoma cell line; assay: Antineoplastic activity against mouse LLC cells xenografted in C57BL/6 mouse assessed as tumor growth inhibition at 50 mg/kg/day, ip administered on day 9 to day 13 of tumor implantation measured on day 18; format: functional; conditions: route intraperitoneal, read-out: TGI; outline: as §3
[12] = test system: Mus musculus; assay: Toxicity in C57BL/6 mouse xenografted with mouse LLC cells at 25 to 50 mg/kg/day, ip administered on day 9 to day 13 of tumor implantation; format: organism-based; set-up: route intraperitoneal; conditions: in vivo; outline: as §2
[13] = test system: Lewis lung carcinoma cell line; assay: Antineoplastic activity against mouse LLC cells xenografted in C57BL/6 mouse assessed as tumor growth inhibition at 50 mg/kg/day, ip administered on day 9 to day 13 of tumor implantation measured on day 21; format: functional; conditions: route intraperitoneal, read-out: TGI; outline: as §3
[14] = test system: Lewis lung carcinoma cell line; assay: Antineoplastic activity against mouse LLC cells xenografted in C57BL/6 mouse assessed as tumor growth inhibition at 50 mg/kg/day, ip administered on day 9 to day 13 of tumor implantation measured on day 11; format: functional; conditions: route intraperitoneal, read-out: TGI; outline: as §3
[15] = test system: Mus musculus; assay: Toxicity in C57BL/6 mouse xenografted with mouse LLC cells assessed as body weight loss at 15 mg/kg/day, ip administered on day 9 to day 13 of tumor implantation; format: organism-based; set-up: route intraperitoneal; conditions: in vivo; outline: as §1
[16] = Octanol-water partition coefficient, log P of the compound in citric buffer at pH 2.5 by spectrophotometric analysis; format: physicochemical
Outline: (§5)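 Octanol–water partitioning, with log P defined as log(C_octanol/C_water). Compound in the aqueous phase was measured spectrophotometrically, and octanol content was obtained by subtracting the supernatant concentration from the total. Values are the mean of two independent experiments, each run in triplicate.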

[17] = test system: Lewis lung carcinoma cell line; assay: Antineoplastic activity against mouse LLC cells xenografted in C57BL/6 mouse assessed as tumor growth inhibition at 25 mg/kg/day, ip administered on day 9 to day 13 of tumor implantation measured on day 14; format: functional; conditions: route intraperitoneal, read-out: TGI; outline: as §3
[18] = test system: Mus musculus; assay: Toxicity in C57BL/6 mouse xenografted with mouse LLC cells assessed as body weight loss at 30 mg/kg/day, sc administered on day 9 to day 12 of tumor implantation; format: organism-based; set-up: route subcutaneous; conditions: in vivo; outline: as §2
[19] = test system: Mus musculus; assay: Toxicity in C57BL/6 mouse xenografted with mouse LLC cells assessed as body weight loss at 15 mg/kg/day, sc administered on day 9 to day 13 of tumor implantation; format: organism-based; set-up: route subcutaneous; conditions: in vivo; outline: as §1
[20] = Octanol-water partition coefficient, log P of the compound in PBS buffer at pH 7.4 by spectrophotometric analysis; format: physicochemical; outline: as §5
[21] = test system: Lewis lung carcinoma cell line; assay: Antineoplastic activity against mouse LLC cells xenografted in C57BL/6 mouse assessed as tumor growth inhibition at 50 mg/kg/day, ip administered on day 9 to day 13 of tumor implantation measured on day 16; format: functional; conditions: route intraperitoneal, read-out: TGI; outline: as §3
[22] = test system: Lewis lung carcinoma cell line; assay: Antineoplastic activity against mouse LLC cells xenografted in C57BL/6 mouse assessed as tumor growth inhibition at 50 mg/kg/day, ip administered on day 9 to day 13 of tumor implantation measured on day 23; format: functional; conditions: route intraperitoneal, read-out: TGI; outline: as §3
[23] = test system: MCF7; assay: Cytotoxicity against human MCF7 cells after 72 hrs by SRB assay; format: functional, cell-based; conditions: MCF7, 72 h; outline: as §4
[24] = test system: Lewis lung carcinoma cell line; assay: Antineoplastic activity against mouse LLC cells xenografted in C57BL/6 mouse assessed as tumor growth inhibition at 25 mg/kg/day, ip administered on day 9 to day 13 of tumor implantation measured on day 23; format: functional; conditions: route intraperitoneal, read-out: TGI; outline: as §3
[25] = test system: Lewis lung carcinoma cell line; assay: Antineoplastic activity against mouse LLC cells xenografted in C57BL/6 mouse assessed as tumor growth inhibition at 50 mg/kg/day, ip administered on day 9 to day 13 of tumor implantation measured on day 14; format: functional; conditions: route intraperitoneal, read-out: TGI; outline: as §3
[26] = test system: Lewis lung carcinoma cell line; assay: Antineoplastic activity against mouse LLC cells xenografted in C57BL/6 mouse assessed as tumor growth inhibition at 25 mg/kg/day, ip administered on day 9 to day 13 of tumor implantation measured on day 18; format: functional; conditions: route intraperitoneal, read-out: TGI; outline: as §3
[27] = test system: Lewis lung carcinoma cell line; assay: Antineoplastic activity against mouse LLC cells xenografted in C57BL/6 mouse assessed as tumor growth inhibition at 25 mg/kg/day, ip administered on day 9 to day 13 of tumor implantation measured on day 16; format: functional; conditions: route intraperitoneal, read-out: TGI; outline: as §3
[28] = test system: Mus musculus; assay: Toxicity in C57BL/6 mouse xenografted with mouse LLC cells assessed as body weight loss at 30 mg/kg/day, ip administered on day 9 to day 12 of tumor implantation; format: organism-based; set-up: route intraperitoneal; conditions: in vivo; outline: as §2
[29] = Octanol-water partition coefficient, log P of the compound at pH 5; format: physicochemical
[30] = Octanol-water partition coefficient, log P of the compound at pH 2.2; format: physicochemical

Cc1c2c3cc(NC(=O)CNC(=O)CN)ccc3nc-2n(C)c2ccccc12.Cl.Cl
solubility [1]: soluble | Activity [2]: <= 15% | Activity [3]: <= 15% | hemolysis at 0.5 h, 300 µM [4]: 9.97% | inhibition in vivo at 25 mg/kg/day [5]: 28% | pKa at 5 µM [6]: 7.5 | inhibition in vivo at 25 mg/kg/day [7]: 37.4% | IC50 [8]: 730 nM | IC50 [9]: 4.65 µM | IC50 [10]: 900 nM | inhibition in vivo at 50 mg/kg/day [11]: 38.3% | Activity [12]: Non-toxic | inhibition in vivo at 50 mg/kg/day [13]: 29.3% | inhibition in vivo at 50 mg/kg/day [14]: 46.9% | Activity [15]: <= 15% | logP [16]: -1.9 | inhibition in vivo at 25 mg/kg/day [17]: 31.8% | Activity [18]: <= 15% | Activity [19]: <= 15% | logD [20]: -0.2 | inhibition in vivo at 50 mg/kg/day [21]: 52.2% | inhibition in vivo at 50 mg/kg/day [22]: 42.9% | IC50 [23]: 2700 nM | inhibition in vivo at 25 mg/kg/day [24]: 35.8% | inhibition in vivo at 50 mg/kg/day [25]: 62.6% | inhibition in vivo at 25 mg/kg/day [26]: 22.4% | inhibition in vivo at 25 mg/kg/day [27]: 27.2% | Activity [28]: <= 15%

Cc1c2c3ccccc3nc-2n(C)c2ccccc12
logP [29]: 2 | logP [30]: -1 | IC50 [8]: 200 nM
